Screening results from PubChem.
Only some compounds are listed: those with a hit (about 3.1% of all), similar ones and a draw of the others.
ADAM17 inh: ADAM17 inhibitors, primary screen, biochemical, QFRET | recombinant ADAM17, EDANS/DABCYL FRET peptide cleavage | inhibition, % at 6.95 µM | actives 0.83% (n = 370,000);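 active = inhibition above the mean of compounds lying between control limits plus 3 SD, set per campaign, cut at about 8.5% in these data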
ADAM10 inh: human ADAM10 inhibitors, primary screen, biochemical, QFRET, HTS | Disintegrin and metalloproteinase domain-containing protein 10 (Homo sapiens), O14672 | recombinant ADAM10, EDANS/DABCYL FRET peptide cleavage, 3 h | inhibition, % at 7 µM | actives 0.62% (n = 370,000) | AID 720582, 2013;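 active = inhibition above a per-campaign cutoff equal to the mean of compounds falling between control-based bounds plus 3 SD, cut at about 20% in these data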
V-ATPase pH: regulators of yeast V-ATPase proton pumping, primary screen, pHLuorin cytosolic pH fluorescence | S. cerevisiae | response, % at 10 µM | actives 0.37% (n = 350,000) | AID 504577, 2011; in the data active = response mostly above about 7.3%, no sharp cut-off; inactive = mostly below about 5.4%; also: actives read high
MPTP inh: mitochondrial permeability transition pore inhibitors, primary screen, biochemical, isolated mouse mitochondria, absorbance; AID 602449, 2012; actives 1.4% (n = 360,000); Ca2+ swelling absorbance, 30 min; inhibition, % at 10 µM;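 active = inhibition of 50% or more, scaled per plate between neutral and stimulator controls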
Hep lipid drop: inhibitors of hepatocyte lipid droplet formation, primary screen, imaging, high-throughput imaging, BODIPY stain; AML12 mouse hepatocytes, oleate lipid droplets; inhibition, % at 6.5 µM; actives 0.4% (n = 240,000); AID 1656, 2009;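 active = lipid droplet intensity inhibited by at least 50%, with more than 500 cells counted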
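material = mouse AML12 hepatocyte cell line, fixed after treatment | also added = 100 µM oleic acid challenge | doses = compound at 6.5 µM only | schedule = overnight exposure | technique = Image-based BODIPY and DAPI two-channel analysis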
aDG glyco act: activators of alpha-DG glycosylation, primary screen, uHTS, Pro5-aDG cells, AlphaScreen | alpha-DG glycosylation AlphaScreen (IIH6); 0% Pro5, 100% B10-LARGE cell signal | activation, % at 10 µM | actives 0.22% (n = 360,000);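 active = activation of at least 8% versus controls, or a plate z-score of at least 8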;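 also: Pro5 are CHO cells carrying HIG-tagged alpha-DG that lacks glycosylation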
ADAM10 counter: ADAM10 inhibitors, counter-screen for ADAM17 exosite inhibitor project, biochemical, FRET, human ADAM10; actives 47% (n = 2,900); inhibition, % at 6.95 µM; shares compounds with ADAM17 inh; AID 743256, 2014; recombinant ADAM10, EDANS/DABCYL FRET peptide cleavage, 3 h;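 active = mean inhibition over the triplicate runs exceeds the activity threshold set in the earlier primary screen, cut at about 20% in these data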
ADAM17 confirm: ADAM17 inhibitors, hit retest, confirmation, biochemical, QFRET peptide cleavage; shares compounds with ADAM17 inh; recombinant ADAM17, EDANS/DABCYL QFRET peptide cleavage; inhibition, % at 6.95 µM; actives 65% (n = 2,900);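 active = mean inhibition across replicates above the hit cutoff set in the primary screen, cut at about 8.5% in these data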
Of the large screens only hits and unclear results are named; the others gave an inactive call (follow-up assays come after a bar, where shown).

C=C(C)C(=O)N1CC2(CC(c3cccc(NC(=O)COc4ccc(Cl)cc4)c3)=NO2)C[C@@H]1C(N)=O (stereo partly specified)	none
O=C(NCc1ccccc1)Nc1ccccc1C(=O)N1CCCC1	none (no result: V-ATPase pH, MPTP inh, Hep lipid drop, aDG glyco act)
C/C(=N\NC(=O)CNC(=O)C(c1ccccc1)c1ccccc1)c1ccc(C(C)(C)C)cc1	ADAM17 inh 10.4 | ADAM10 counter inactive | ADAM17 confirm inactive
O=S(=O)(Nc1ccc(-c2nnc(SCc3ccc(Cl)cc3)o2)cc1)c1ccccc1	ADAM17 inh 9.2 | ADAM10 counter 23.2 | ADAM17 confirm 13.9
COc1ccc(C2c3[nH]c4ccccc4c3C[C@H]3C(=O)N(C4CCN(Cc5ccccc5)CC4)CC(=O)N23)c(OC)c1 (stereo partly specified)	none
O=C(Nc1ccc(N2CCOCC2)cc1)C1CCN(C(=O)OCc2ccccc2)CC1	none
OCCCn1c(C2CCCN2c2nc(-c3ccc(F)cc3)cs2)nc2cc(Cl)c(Cl)cc21 (stereo unspecified)	ADAM17 inh 9.5 (no result: Hep lipid drop) | ADAM10 counter inactive | ADAM17 confirm 11.3
COC(=O)C1CN(C2CCCC2)CCS(=O)(=O)N1Cc1ccc(C)cc1 (stereo unspecified)	none (no result: V-ATPase pH, MPTP inh, Hep lipid drop, aDG glyco act)
OCOCCCn1c(C2CCCN2c2nc(-c3ccc(F)cc3)cs2)nc2cc(Cl)c(N3CCCCC3)cc21 (stereo unspecified)	ADAM17 inh 10.0 (no result: Hep lipid drop) | ADAM10 counter inactive | ADAM17 confirm 8.7
COc1cccc(OCCn2cccc2/C=C2/C(=N)N3OC(C)=CC3=NC2=O)c1	none
CC(C)c1ccc(NS(=O)(=O)c2ccc(-n3cccn3)cc2)cc1	ADAM17 inh 9.1 | ADAM10 counter 20.9 | ADAM17 confirm 12.1
O=C1CC(Nc2ccc3ccccc3c2)C(=O)N1Cc1ccccc1 (stereo unspecified)	ADAM17 inh 10.0 | ADAM10 counter inactive | ADAM17 confirm 11.1
OC(CSc1nnnn1-c1ccccc1)Cn1c2ccccc2c2ccccc21 (stereo unspecified)	ADAM17 inh 11.0 (no result: V-ATPase pH, Hep lipid drop) | ADAM10 counter inactive | ADAM17 confirm 10.3
Cc1nc2ccccn2c1C(O)(c1ccccc1)c1ccccc1	none (no result: V-ATPase pH, MPTP inh, Hep lipid drop, aDG glyco act)
Cn1c(=O)c2c(nc(N/N=C/c3cccs3)n2Cc2ccccc2)n(C)c1=O	none
Cc1cnc(NC(=O)CSc2ccc(Cl)cc2)s1	ADAM17 inh 9.0 (no result: Hep lipid drop) | ADAM10 counter inactive | ADAM17 confirm inactive
O=C(Oc1ccccc1-c1nnco1)c1ccc(Cl)cc1	ADAM17 inh 9.7 | ADAM10 counter inactive | ADAM17 confirm inactive
CCCC1CCC2(CC1)CCC2OC(=S)Nc1ccc(Br)cc1 (stereo unspecified)	none (no result: V-ATPase pH, MPTP inh, Hep lipid drop, aDG glyco act)
CC(C)CNS(=O)(=O)/C=C/c1ccccc1CNC(=O)OC(C)(C)C	none (no result: V-ATPase pH, MPTP inh, Hep lipid drop, aDG glyco act)
Cc1c(NC(=O)COC(=O)C23CC4CC(CC(O)(C4)C2)C3)c(=O)n(-c2ccccc2)n1C	none
CSCSC1=C(C#N)C(c2ccccc2Cl)C(C(C)=O)=C(C)N1 (stereo unspecified)	ADAM17 inh 15.3 (no result: Hep lipid drop) | ADAM10 counter inactive | ADAM17 confirm 9.3
CCN(CC)S(=O)(=O)c1ccc2c(c1)nc(CCC(=O)O)n2CC	none
